Data: article PMC6911266 (Nature, 2019)
Where “and” joins values, the source holds several entries; their conditions need not be identical. Equal entries are not always repeated. Where two headings read alike, the source gives them in different places.

Legend:
PfCRT 7G8 [1] = target: T1, PfCRT 7G8 (Plasmodium falciparum, UniProt W7FI62); experiment: Scintillation proximity assay; assay type: binding; conditions: for competition of [3H]-Arg binding (in words): 125 nM [3H]-Arg, 1 μM CQ or PPQ, 0.1 μM amodiaquine, 1 mM Arg, Lys or Leu
T1 sequence (W7FI62 1-424): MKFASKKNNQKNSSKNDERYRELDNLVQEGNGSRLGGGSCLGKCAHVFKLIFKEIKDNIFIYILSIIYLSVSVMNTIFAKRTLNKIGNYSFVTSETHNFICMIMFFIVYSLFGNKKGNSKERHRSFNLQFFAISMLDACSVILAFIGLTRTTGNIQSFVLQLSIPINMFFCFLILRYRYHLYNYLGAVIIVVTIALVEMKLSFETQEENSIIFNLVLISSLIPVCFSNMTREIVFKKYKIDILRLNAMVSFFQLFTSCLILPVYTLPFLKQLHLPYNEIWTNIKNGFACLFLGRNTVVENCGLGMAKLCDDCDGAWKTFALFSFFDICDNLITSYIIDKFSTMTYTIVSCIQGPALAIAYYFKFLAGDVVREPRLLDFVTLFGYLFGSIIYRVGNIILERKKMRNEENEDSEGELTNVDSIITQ

PfCRT 7G8 [2] = target: T1, PfCRT 7G8; assay type: biochemical
PfCRT 7G8+C289A = target: T2, PfCRT 7G8+C289A (Plasmodium falciparum, UniProt W7FI62, C289A); experiment: Transport; assay type: biochemical; conditions: read-out: IC50 (concentration yielding half-maximal reduction of [3H]-CQ transport); 100 nM [3H]-CQ, 1 min
T2 sequence (W7FI62 1-424 C289A): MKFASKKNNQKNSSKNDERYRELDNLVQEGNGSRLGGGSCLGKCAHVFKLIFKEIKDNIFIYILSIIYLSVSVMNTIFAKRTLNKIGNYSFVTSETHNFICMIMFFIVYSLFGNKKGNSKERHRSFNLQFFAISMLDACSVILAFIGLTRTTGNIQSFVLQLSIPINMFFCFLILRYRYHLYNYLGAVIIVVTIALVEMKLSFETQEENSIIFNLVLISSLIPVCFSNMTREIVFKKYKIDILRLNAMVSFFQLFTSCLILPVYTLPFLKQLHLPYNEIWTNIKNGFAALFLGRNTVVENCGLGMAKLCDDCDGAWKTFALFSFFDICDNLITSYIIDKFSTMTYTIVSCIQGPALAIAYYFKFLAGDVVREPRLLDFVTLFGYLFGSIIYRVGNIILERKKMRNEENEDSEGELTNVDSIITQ
In short: (§1)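 Proteoliposomes with the PfCRT variant (40 ng PfCRT per assay) have a lumen of 100 mM KPi, pH 7.5, with 2 mM β-mercaptoethanol. They are diluted into 100 mM Tris/Mes, pH 5.5, with 100 nM [3H]-CQ (5.45 Ci/mmol) and increasing β-mercaptoethanol, and uptake runs for 1 min. Values are corrected for mock uptake on nitrocellulose filters and for control liposomes lacking PfCRT. IC50 is the β-mercaptoethanol concentration halving transport.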

PfCRT 7G8+C301A = target: T3, PfCRT 7G8+C301A (Plasmodium falciparum, UniProt W7FI62, C301A); experiment: Transport; assay type: biochemical
T3 sequence (W7FI62 1-424 C301A): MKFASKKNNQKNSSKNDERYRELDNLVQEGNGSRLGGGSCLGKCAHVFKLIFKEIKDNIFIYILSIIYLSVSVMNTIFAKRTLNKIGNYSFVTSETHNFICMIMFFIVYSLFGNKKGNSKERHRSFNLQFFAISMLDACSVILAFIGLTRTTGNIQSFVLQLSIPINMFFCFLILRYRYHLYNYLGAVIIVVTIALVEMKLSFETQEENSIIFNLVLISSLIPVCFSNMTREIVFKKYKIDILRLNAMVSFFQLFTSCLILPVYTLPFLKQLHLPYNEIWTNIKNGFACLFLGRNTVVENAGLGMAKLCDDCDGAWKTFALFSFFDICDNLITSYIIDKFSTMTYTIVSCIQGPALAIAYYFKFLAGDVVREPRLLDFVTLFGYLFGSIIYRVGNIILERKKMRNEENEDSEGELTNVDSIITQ
In short: as §1

[3] = system: P. falciparum 7G8^7G8 parasite line; experiment: Parasite drug susceptibility assay; assay type: cell-based, Plasmodium falciparum; conditions: 72 h, asynchronous asexual blood stages
In short: (§2)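 Asynchronous asexual blood-stage parasites were seeded at 0.3% parasitemia and 1% hematocrit into 2-fold, 10-point test compound dilutions. Incubation was 72 h at 37°C under 5% O2/5% CO2/90% N2. Final parasitemia was read by flow cytometry. IC50 came from nonlinear regression, 4 independent assays in duplicate, with two-tailed Mann-Whitney U tests.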

[4] = system: P. falciparum 7G8^7G8+F145I parasite line; experiment: Parasite drug susceptibility assay; assay type: cell-based, Plasmodium falciparum; conditions: 72 h, asynchronous asexual blood stages
In short: as §2

[5] = system: P. falciparum 7G8^7G8+C350R parasite line; experiment: Parasite drug susceptibility assay; assay type: cell-based, Plasmodium falciparum; conditions: 72 h, asynchronous asexual blood stages
In short: as §2

[6] = system: P. falciparum Dd2^Dd2 parasite line; experiment: Parasite drug susceptibility assay; assay type: cell-based, Plasmodium falciparum; conditions: 72 h, asynchronous asexual blood stages
In short: as §2

[7] = system: P. falciparum WT (3D7) parasite line; experiment: Parasite drug susceptibility assay; assay type: cell-based, Plasmodium falciparum; conditions: 72 h, asynchronous asexual blood stages
In short: as §2

[8] = target: T4, Plasmodium falciparum chloroquine resistance transporter PfCRT, 7G8 isoform (Plasmodium falciparum (isolate 7G8), UniProt W7FI62); experiment: radioligand binding
[9] = target: T4, Plasmodium falciparum chloroquine …; experiment: radioligand binding; remark: listed apart in the source
[10] = target: T4, Plasmodium falciparum chloroquine …; experiment: radioligand binding; remark: listed apart in the source
[11] = substrate: N=C(N)NCCC[C@H](N)C(=O)O; experiment: cells, lysate or membranes named
[12] = read-out: IC50 (concentration yielding half-maximal reduction of [3H]-CQ transport), 100 nM [3H]-CQ, 1 min

`NCCCC[C@H](N)C(=O)O` [lysine] was tested, and the “competition of [3H]-Arg binding (in words)” value (from here on “competition”) (PfCRT 7G8 [1]) was “effectively competed”.

For `CCN(CC)Cc1cc(Nc2ccnc3cc(Cl)ccc23)ccc1O` [amodiaquine], the “competition” value (PfCRT 7G8 [1]) was “effectively competed”.

For `OCCS` [β-mercaptoethanol], the IC50 (PfCRT 7G8 [2]; [12]) was 1240 ± 140 µM, the IC50 (PfCRT 7G8+C289A) was 2580 ± 390 µM and the “remaining [3H]-CQ transport activity” value (PfCRT 7G8+C301A; compared to the activity in the absence of the reducing agent) was 60.2 ± 8.2%. It also gave an IC50 (PfCRT 7G8+C301A; [12]) of 4170 ± 160 µM.

In the case of `CCNCCCC(C)Nc1ccnc2cc(Cl)ccc12` (stereo not drawn) [md-CQ, monodesethyl-chloroquine], the IC50 [3] is reported as 0.919 ± 0.125 µM, the IC50 [4] is reported as 0.0478 ± 0.0025 µM and the IC50 [5] is reported as 0.0365 ± 0.002 µM. The IC50 [6] was 1.8 ± 0.199 µM and the IC50 [7] was 0.0486 ± 0.0031 µM.

With `COc1ccc(CCN(C)CCCC(C#N)(c2ccc(OC)c(OC)c2)C(C)C)cc1OC` (stereo not drawn) [verapamil] the “inhibition of [3H]-CQ and [3H]-Arg uptake (in words)” value (PfCRT 7G8 [2]) was “partial to strong inhibition”.

For `N=C(N)NCCC[C@H](N)C(=O)O` [Arg, arginine], the “competition” value (PfCRT 7G8 [1]) was “effectively competed”, the EC50 (PfCRT 7G8 [1]; half-maximal binding constant (EC50) of [3H]-Arg binding, SPA, isotopic dilution of 125 nM [3H]-Arg with non-radiolabeled Arg) was ~400 µM and 397 µM and the “Vmax, transport in proteoliposomes” value (PfCRT 7G8 [2]; initial rates over 3 s, Michaelis-Menten fit) was 190 nmol/mg/min. The “time course of uptake (in words)” value (PfCRT 7G8 [2]; pH gradient 5.5–7.5 and membrane potential (valinomycin)) was “maximal within one minute”.

B1: Fab CTC (Fab, V domains shown)
VH: EVQLVESGGGLVQPGGSLRLSCAASGFNVSYSYIHWVRQAPGKGLEWVASIYPYSGYTSYADSVKGRFTISADTSKNTAYLQMNSLRAEDTAVYYCARYGSNYSFWYRGSSVTYAIDYWGQGTLVTVSS
VL: DIQMTQSPSSLSASVGDRVTITCRASQSVSSAVAWYQQKPGKAPKLLIYSASSLYSGVPSRFSGSRSGTDFTLTISSLQPEDFATYYCQQSSTWPITFGQGTKVEIK
B1 showed an IC50 [8] of 0.15 µM, an IC50 [9] of 0.2 µM and an IC50 [10] of 0.18 µM.

B2: PfCRT 7G8 (Plasmodium falciparum 7G8) (protein)
chain: MKFASKKNNQKNSSKNDERYRELDNLVQEGNGSRLGGGSCLGKCAHVFKLIFKEIKDNIFIYILSIIYLSVSVMNTIFAKRTLNKIGNYSFVTSETHNFICMIMFFIVYSLFGNKKGNSKERHRSFNLQFFAISMLDACSVILAFIGLTRTTGNIQSFVLQLSIPINMFFCFLILRYRYHLYNYLGAVIIVVTIALVEMKLSFETQEENSIIFNLVLISSLIPVCFSNMTREIVFKKYKIDILRLNAMVSFFQLFTSCLILPVYTLPFLKQLHLPYNEIWTNIKNGFACLFLGRNTVVENCGLGMAKLCDDCDGAWKTFALFSFFDICDNLITSYIIDKFSTMTYTIVSCIQGPALAIAYYFKFLAGDVVREPRLLDFVTLFGYLFGSIIYRVGNIILERKKMRNEENEDSEGELTNVDSIITQ
Work on B2 yielded a Km [11] of 1.30 ± 0.20 µM and a Vmax [11] of 189.2 ± 9.1 nmol/mg/min.
